High-throughput results (PubChem BioAssay)
An excerpt weighted towards active compounds, which were near 1.4% of everything screened.
m-calpain inh: calpain II (pig) inhibition | purified calpain II, fluorogenic peptide substrate, 30 min | inhibition, % at 16 µM | actives 0.37% (n = 220,000) | AID 1236;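 active means inhibition above about 50%, limit read from the data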
KLK5 inh: kallikrein 5 (human) inhibition; inhibition, % at 5 µM; recombinant hK5, fluorogenic AMC substrate cleavage; actives 0.59% (n = 210,000); Q9Y337;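 active means inhibition of 40% or more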;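 further: 0% = enzyme controls without compound and 100% = no-enzyme blanks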
FXIa inh: inhibitors of human coagulation factor XIa. P03951. purified FXIa, Boc-Glu-Ala-Arg-AMC fluorogenic substrate. inhibition, % at 5 µM. actives 0.14% (n = 220,000). AID 798;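 active means inhibition of at least 40%; inactive means inhibition below 40%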;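 further: fluorescence of freed AMC excited at 355 nm; 0% = enzyme without compound and 100% = no enzyme blank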
Target sequence (P03951 19-387 limits assumed): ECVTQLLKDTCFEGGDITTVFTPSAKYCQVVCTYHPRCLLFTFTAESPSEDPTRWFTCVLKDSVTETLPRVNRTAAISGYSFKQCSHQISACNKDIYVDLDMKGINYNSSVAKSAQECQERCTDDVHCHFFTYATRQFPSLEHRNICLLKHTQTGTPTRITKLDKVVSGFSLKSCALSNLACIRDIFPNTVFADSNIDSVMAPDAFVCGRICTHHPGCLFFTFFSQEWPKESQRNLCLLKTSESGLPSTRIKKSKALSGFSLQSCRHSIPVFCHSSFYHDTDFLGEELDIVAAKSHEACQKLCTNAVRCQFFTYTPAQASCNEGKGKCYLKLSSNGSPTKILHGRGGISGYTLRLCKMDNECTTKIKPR
Target sequence (P03951 388-625 limits assumed): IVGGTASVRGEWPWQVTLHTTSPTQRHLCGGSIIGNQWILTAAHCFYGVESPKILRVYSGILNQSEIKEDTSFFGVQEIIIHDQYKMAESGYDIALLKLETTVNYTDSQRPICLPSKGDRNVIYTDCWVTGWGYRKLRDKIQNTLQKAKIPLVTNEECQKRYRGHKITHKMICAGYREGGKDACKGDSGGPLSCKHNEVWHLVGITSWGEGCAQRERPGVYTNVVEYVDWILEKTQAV
FXIIa inh: inhibitors of human coagulation factor XIIa. actives 0.3% (n = 220,000). inhibition, % at 5 µM. purified FXIIa, Boc-QGR-AMC fluorogenic substrate, 2 h. AID 800. P00748; in the data active means inhibition above about 40%;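 further: 0% = enzyme with no compound and 100% = blank without enzyme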
thrombin 1536: inhibitors of human thrombin; P00734; alpha-thrombin, Boc-VPR-AMC fluorogenic substrate cleavage; inhibition, % at 5 µM; actives 0.26% (n = 220,000);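 active means inhibition at or above 40%; inactive means inhibition below 40%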;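 further: 0% = enzyme with no compound and 100% = wells without enzyme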
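System: Human alpha-thrombin protein | Medium: pH 7.5 Tris (50 mM) with NaCl 150 mM, Tween 20 0.05% | Times: Enzyme reaction carried out at room temperature | Detection: AMC fluorescence, 355/460 nm | Evaluation: Percent inhibition scaled between no-compound controls and no-enzyme blanks | Benchmarks: Enzyme without compound as high, wells lacking enzyme as low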
* marks the source's active call; other numbers are inactive results; i = inactive; x = not tested or not shown.

SMILES | m-calpain inh | KLK5 inh | FXIa inh | FXIIa inh | thrombin 1536
CC(=O)c1c(C)nn(C(=O)c2cccs2)c1C | -13 | 56* | 8 | 15 | 10
Cc1cccc(S(=O)(=O)NCCc2ccccc2)c1 | 14 | 2 | -1 | 11 | -4
O=C(CC(Nc1ccc(F)cc1)C(=O)O)c1ccccc1 (configuration not stated) | 10 | 52* | 1 | 2 | 4
COc1ccc(N2CCN(c3nc(NC(C)(C)C)nc(N4CCCCC4)n3)CC2)cc1 | 65* | -15 | 4 | 4 | 11
O=C(Oc1ccc(Cl)c2cccnc12)C12CC3CC(CC(C3)C1)C2 | 56* | 10 | -13 | -5 | -9
CS(=O)(=O)N1CCC(Oc2ccccc2C(=O)NCCCc2cccnc2)CC1 | 24 | 17 | 11 | 15 | 13
CC(C)C(NS(=O)(=O)c1ccccc1)C(=O)OCc1cc([N+](=O)[O-])cc2c1OCOC2 (configuration not stated) | 44 | 39 | 11 | 7 | 48*
Cc1ccc(NC(=O)CCC(=O)N/N=C/C=C/c2ccccc2)cc1 | -6 | -8 | 2 | 5 | 0
COc1ccc(NC(=S)N/N=C2\CC(C)(C)Oc3ccc(O)cc32)cc1 | -18 | -23 | 10 | 1 | 3
Cc1ccc(S(=O)(=O)/N=C/c2ccco2)cc1 | 12 | 87* | 5 | 31 | 104*
O=C(O)CCC(=O)N1CCC(n2nnc3cc(C(F)(F)F)ccc32)CC1 | 7 | 1 | 2 | 10 | 4
COc1cc(Br)cc2cc(C(=O)NCC3CCCO3)c(=O)oc12 (configuration not stated) | -26 | -8 | -16 | 2 | -8
CCOc1ncccc1C(=O)OCC(=O)Nc1ccc(C(C)C)cc1 | -4 | -8 | -4 | 6 | -14
COc1ccc(-c2cc(O)cc(O)c2)cc1 | -10 | -7 | -4 | 4 | 0
CCCCOC(=O)c1ccc(NC(=O)C(=O)NCc2ccco2)cc1 | 30 | -2 | -2 | 99* | -10
O=C1C(C=NCCCN2CCOCC2)=C(O)c2ccccc21 | 11 | 59* | 1 | 7 | 12
CCOC(=O)NN1C(=O)c2ccccc2NC12CCCC2 | i | -15 | -7 | 1 | -4
COc1ccc(CCNC(=O)C2CCC(CNS(=O)(=O)c3ccccc3)CC2)cc1OC (configuration not stated) | 36 | 21 | 29 | 26 | 53*
COc1ccc(CC(=O)Nc2ccccc2N2CCCCC2)cc1OC | 14 | 112* | 22 | 30 | 4
O=S(=O)(Nc1ccccc1N1CCCCC1)c1ccc(F)cc1 | 23 | -4 | 2 | 4 | -4
O=C(c1ccccc1)C1CN(c2ccccc2)CC1c1ccc(Cl)cc1 (configuration not stated) | 15 | 62* | 6 | 54* | 14
CCCCCCCCCCCC(=O)N1CC(=O)NC(=O)C1 | 23 | 54* | 27 | 46* | 27
CCOC(=O)C(=CNc1ccc(C)cc1C)C(=O)OCC | 30 | -10 | 3 | -8 | -5
O=C1c2cccc3cccc(c23)C(=O)N1CC1CCN(S(=O)(=O)c2ccc(F)cc2)CC1 | -176 | -20 | 5 | 14 | -2
COc1ccc(S(=O)(=O)n2nc(OC(=O)c3cccs3)cc2N)cc1 | 27 | 78* | 38 | 19 | 18
SMILES | m-calpain inh | KLK5 inh | FXIa inh | FXIIa inh | thrombin 1536
CCOC(=O)c1[nH]c(C)c(C(=O)OCC(=O)N2CC(=O)Nc3ccccc32)c1C | 28 | 42* | 8 | 29 | 8
CCOCCCNS(=O)(=O)c1ccc(Br)cc1 | 4 | -1 | 7 | -1 | 9
COc1ccc(CCNS(=O)(=O)c2ccc3c(c2)OCCO3)cc1OC | 16 | 69* | 10 | 27 | 24
COc1cccc(Cn2c(NCc3ccco3)nc3c2c(=O)n(C)c(=O)n3C)c1 | 23 | 3 | 12 | 44* | 0
CC(C)C1CC(CCN2CCCCC2)(c2ccccc2)CCO1 (configuration not stated) | 9 | -4 | 0 | 7 | 2
CCC(=O)Oc1ccc2c(c1)OC1(OC(C)=O)OC(C)CC1=C2C (configuration not stated) | -343 | -6 | -7 | 6 | 3
C=CCNc1cnn(-c2ccc(C)cc2)c(=O)c1Sc1ccc(C)cc1 | 65* | -21 | -5 | -2 | 2
CCn1c(SCC(=O)c2ccc(Cl)cc2)nnc1C(C)C | -6 | -16 | -16 | -3 | 4
Fc1ccc(CSc2nc3ccccc3[nH]2)c2ccccc12 | 59* | 0 | 9 | 19 | 4
O=C1c2cccc3cccc(c23)C(=O)N1c1ccccn1 | -13 | 47* | 34 | 29 | 6
CCOC(=O)CNC(=O)CSc1nnc(NC(=O)c2ccccc2Cl)s1 | -173 | -5 | -5 | 0 | -9
Cc1ccc(C)c(-c2nc3cc(N)ccc3o2)c1 | -143 | -35 | 18 | 41* | -2
Cc1onc(-c2ccccc2)c1CNC(=O)Nc1ccc(C(F)(F)F)cc1 | 6 | 2 | 4 | 9 | 4
Cc1ccc(C)c(N2CCN(C(=O)CN(C)S(=O)(=O)c3ccc4c(c3)CCC(=O)N4)CC2)c1 | 14 | 53* | -10 | -4 | -2
CC(=O)NC(Cc1ccccc1F)C(=O)NC1CCN(c2ncccc2[N+](=O)[O-])CC1 (configuration not stated) | -12 | 3 | -2 | 15 | 4
O=C(O)c1cccc(N/N=C/c2ccc(F)c(F)c2)c1 | 2 | -7 | -7 | x | -2
Clc1ccc(-c2ccccc2)nn1 | 1 | 45* | -9 | 5 | -6
Cc1ccc(C)c(OCCCC(=O)Nc2nccs2)c1 | 69* | -15 | 5 | 15 | -2
COc1cccc(CNc2ccc3c(c2)ncn3C(C)C)c1OC | -5 | 58* | 7 | 37 | 30
CC(Sc1nncn1C)C(=O)NCc1ccc2c(c1)OCO2 (configuration not stated) | 6 | 27 | 32 | 28 | 77*
CCN1CCN(c2cc(C)c3cc(NC(=S)NCc4cccs4)ccc3n2)CC1 | 51* | -2 | -1 | 5 | -1
COc1ccc(CC(=O)Nc2cc(C)ccn2)cc1 | 5 | 82* | 10 | -1 | 30
Cc1ccc(NC(=S)Nc2cccc3cnccc23)cc1 | 13 | -3 | -2 | 4 | -1
Oc1ccc(/C=N/NC(=S)N2CCOCC2)cc1 | -2 | -3 | 0 | 7 | -2
COc1cccc(/C(O)=C2/C(=O)C(=O)N(CCCN3CCOCC3)C2c2ccncc2)c1 (configuration not stated) | 13 | 117* | -3 | -4 | 1
C=C(C)COc1ccc(-c2ncncc2Oc2ccc(OC)cc2)c(O)c1 | 29 | 43* | 11 | 20 | 10
